Assay results taken from ChEMBL document CHEMBL4190362, “Synthesis, biological evaluation and quantitative structure-active relationships of 1,3-thiazolidin-4-one derivatives. A promising chemical scaffold endowed with high antifungal potency and low cytotoxicity” (Eur J Med Chem, 2017).

Experiments:
[1] = test system: Streptococcus alpha-hemolyticus (Streptococcus sp.); assay: Antibacterial activity against Streptococcus Streptococcus alpha hemolyticus assessed as inhibition of microbial growth incubated for 18 to 22 hrs by broth microdilution method
[2] = test system: Candida parapsilosis; assay: Antifungal activity against Candida parapsilosis clinical isolates assessed as inhibition of microbial growth incubated for 24 hrs by broth microdilution method; format: functional; settings: Lodderomyces parapsilosis
In short: (§1)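 Twenty-two clinical Candida isolates (8 C. albicans, 4 C. glabrata, 3 C. tropicalis, 3 C. krusei, 2 C. parapsilosis, 2 C. sake) were identified by colony morphology and biochemistry and subcultured at 35 °C for purity. Compounds were dissolved in DMSO and tested by broth microdilution in Sabouraud dextrose broth per NCCLS/CLSI/EUCAST guidance. Values are geometric mean MIC per species (µg/mL).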

[3] = test system: Candida albicans; assay: Antifungal activity against Candida albicans clinical isolates assessed as inhibition of microbial growth incubated for 24 hrs by broth microdilution method; format: functional
In short: as §1

[4] = test system: Staphylococcus warneri; assay: Antibacterial activity against Staphylococcus warneri assessed as inhibition of microbial growth incubated for 18 to 22 hrs by broth microdilution method; format: functional
In short: (§2)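 Broth microdilution in Mueller-Hinton II broth following NCCLS recommendations; compounds dissolved in DMSO.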

[5] = test system: Candida tropicalis; assay: Antifungal activity against Candida tropicalis clinical isolates assessed as inhibition of microbial growth incubated for 24 hrs by broth microdilution method; format: functional
In short: as §1

[6] = test system: Enterococcus faecalis; assay: Antibacterial activity against Streptococcus faecalis assessed as inhibition of microbial growth incubated for 18 to 22 hrs by broth microdilution method; format: functional
In short: as §2

[7] = test system: Nakaseomyces glabratus; assay: Antifungal activity against Candida glabrata clinical isolates assessed as inhibition of microbial growth incubated for 24 hrs by broth microdilution method; format: functional
In short: as §1

[8] = test system: [Candida] sake; assay: Antifungal activity against Candida sake clinical isolates assessed as inhibition of microbial growth incubated for 24 hrs by broth microdilution method; format: functional; settings: Fermentozyma sake
In short: as §1

[9] = test system: Pichia kudriavzevii; assay: Antifungal activity against Candida krusei clinical isolates assessed as inhibition of microbial growth incubated for 24 hrs by broth microdilution method; format: functional
In short: as §1

[10] = test system: Staphylococcus aureus; assay: Antibacterial activity against Staphylococcus aureus assessed as inhibition of microbial growth incubated for 18 to 22 hrs by broth microdilution method; format: functional
In short: as §2

[11] = test system: Escherichia coli; assay: Antibacterial activity against Escherichia coli assessed as inhibition of microbial growth incubated for 18 to 22 hrs by broth microdilution method; format: functional
In short: as §2

[12] = test system: Klebsiella oxytoca; assay: Antibacterial activity against Klebsiella oxytoca assessed as inhibition of microbial growth incubated for 18 to 22 hrs by broth microdilution method; format: functional
In short: as §2

[13] = test system: Enterobacter; assay: Antibacterial activity against Enterobacter spp. assessed as inhibition of microbial growth incubated for 18 to 22 hrs by broth microdilution method; format: functional
In short: as §2

[14] = test system: Proteus mirabilis; assay: Antibacterial activity against Proteus mirabilis assessed as inhibition of microbial growth incubated for 18 to 22 hrs by broth microdilution method; format: functional
In short: as §2

| MIC [2] [µg/mL] | MIC [3] [µg/mL] | MIC [4] [µg/mL] | MIC [5] [µg/mL] | MIC [6] [µg/mL] | MIC [7] [µg/mL] | MIC [8] [µg/mL] | MIC [9] [µg/mL] | MIC [10] [µg/mL] | MIC [11] [µg/mL] | MIC [12] [µg/mL] | MIC [13] [µg/mL] | MIC [14] [µg/mL] | Structure (SMILES) | MIC [1] [µg/mL] |
| --- | --- | --- | --- | --- | --- | --- | --- | --- | --- | --- | --- | --- | --- | --- |
| 16 | 2 | ≥ 256 | 16 | ≥ 256 | 2 | 16 | 8 | ≥ 256 | ≥ 256 | ≥ 256 | ≥ 256 | ≥ 256 | C/C(=N/N=C1\NC(=O)CS1)c1ccccc1 | ≥ 256 |
| 16 | 8 | ≥ 256 | 16 | ≥ 256 | 8 | 16 | 16 | ≥ 256 | ≥ 256 | ≥ 256 | ≥ 256 | ≥ 256 | O=C1CS/C(=N/N=C\c2cccnc2)N1 | ≥ 256 |
| 256 | 256 | ≥ 256 | 256 | ≥ 256 | 256 | 256 | 256 | ≥ 256 | ≥ 256 | ≥ 256 | ≥ 256 | ≥ 256 | C/C(=N/N=C1\NC(=O)CS1)c1cccnc1 | ≥ 256 |
| 256 | 256 | ≥ 256 | 256 | ≥ 256 | 256 | 256 | 256 | ≥ 256 | ≥ 256 | ≥ 256 | ≥ 256 | ≥ 256 | O=C1CS/C(=N/N=C\c2ccncc2)N1 | ≥ 256 |
| 256 | 128 | ≥ 256 | 8 | ≥ 256 | 16 | 256 | 16 | ≥ 256 | ≥ 256 | ≥ 256 | ≥ 256 | ≥ 256 | O=C1CS/C(=N/N=C\c2c[nH]c3ccccc23)N1 | ≥ 256 |
| 256 | 256 | ≥ 256 | 256 | ≥ 256 | 256 | 256 | 256 | ≥ 256 | ≥ 256 | ≥ 256 | ≥ 256 | ≥ 256 | O=C1CS/C(=N/N=C\c2ccc3c(c2)OCO3)N1 | ≥ 256 |
| 256 | 256 | ≥ 256 | 256 | ≥ 256 | 256 | 256 | 256 | ≥ 256 | ≥ 256 | ≥ 256 | ≥ 256 | ≥ 256 | O=C1CS/C(=N/N=C\c2cccc3ccccc23)N1 | ≥ 256 |
| 256 | 32 | ≥ 256 | 32 | ≥ 256 | 16 | 256 | 16 | ≥ 256 | ≥ 256 | ≥ 256 | ≥ 256 | ≥ 256 | C/C(=N/N=C1\NC(=O)CS1)c1ccc2ccccc2c1 | ≥ 256 |
| 256 | 256 | ≥ 256 | 256 | ≥ 256 | 16 | 256 | 256 | ≥ 256 | ≥ 256 | ≥ 256 | ≥ 256 | ≥ 256 | C/C(=N/N=C1\NC(=O)CS1)c1cc2ccccc2oc1=O | ≥ 256 |
| 2 | 2 | ≥ 256 | 2 | ≥ 256 | 8 | 2 | 2 | ≥ 256 | ≥ 256 | ≥ 256 | ≥ 256 | ≥ 256 | C/C(=N\N=C1/NC(=O)CS1)c1cc2ccccc2o1 | ≥ 256 |
| 2 | 2 | ≥ 256 | 2 | ≥ 256 | 4 | 2 | 4 | ≥ 256 | ≥ 256 | ≥ 256 | ≥ 256 | ≥ 256 | C/C(=N/N=C1\NC(=O)CS1)c1cccc([N+](=O)[O-])c1 | ≥ 256 |
| 16 | 4 | ≥ 256 | 4 | ≥ 256 | 4 | 16 | 8 | ≥ 256 | ≥ 256 | ≥ 256 | ≥ 256 | ≥ 256 | C/C(=N/N=C1\NC(=O)CS1)c1ccc2ccc3ccccc3c2c1 | ≥ 256 |
| 2 | 2 | ≥ 256 | 16 | ≥ 256 | 2 | 2 | 16 | ≥ 256 | ≥ 256 | ≥ 256 | ≥ 256 | ≥ 256 | C/C(=N/N=C1\NC(=O)CS1)c1cccc2ccccc12 | ≥ 256 |
| 2 | 2 | ≥ 256 | 2 | ≥ 256 | 8 | 2 | 4 | ≥ 256 | ≥ 256 | ≥ 256 | ≥ 256 | ≥ 256 | O=C1CS/C(=N/N=C\c2ccccn2)N1 | ≥ 256 |
| 2 | 2 | ≥ 256 | 2 | ≥ 256 | 2 | 8 | 8 | ≥ 256 | ≥ 256 | ≥ 256 | ≥ 256 | ≥ 256 | CC(=O)c1ccc(/C(C)=N\N=C2/NC(=O)CS2)cc1 | ≥ 256 |
| 256 | 16 | ≥ 256 | 8 | ≥ 256 | 16 | 256 | 16 | ≥ 256 | ≥ 256 | ≥ 256 | ≥ 256 | ≥ 256 | C/C(=N/N=C1\NC(=O)CS1)c1ccncc1 | ≥ 256 |
| 16 | 4 | ≥ 256 | 4 | ≥ 256 | 4 | 8 | 8 | ≥ 256 | ≥ 256 | ≥ 256 | ≥ 256 | ≥ 256 | C/C(=N/N=C1\NC(=O)CS1)c1ccc2c(c1)OCCO2 | ≥ 256 |
| 4 | 16 | ≥ 256 | 4 | ≥ 256 | 8 | 8 | 8 | ≥ 256 | ≥ 256 | ≥ 256 | ≥ 256 | ≥ 256 | O=C1CS/C(=N/N=C\c2ccc([N+](=O)[O-])cc2)N1 | ≥ 256 |
| 16 | 4 | ≥ 256 | 8 | ≥ 256 | 8 | 16 | 4 | ≥ 256 | ≥ 256 | ≥ 256 | ≥ 256 | ≥ 256 | C/C(=N/N=C1\NC(=O)CS1)c1ccc([N+](=O)[O-])cc1 | ≥ 256 |
| 4 | 4 | ≥ 256 | 8 | ≥ 256 | 8 | 16 | 2 | ≥ 256 | ≥ 256 | ≥ 256 | ≥ 256 | ≥ 256 | C/C(=N/N=C1\NC(=O)CS1)c1c[nH]c2ccccc12 | ≥ 256 |
| 2 | 2 | ≥ 256 | 2 | ≥ 256 | 2 | 2 | 8 | ≥ 256 | ≥ 256 | ≥ 256 | ≥ 256 | ≥ 256 | C/C(=N/N=C1\NC(=O)CS1)c1ccccc1[N+](=O)[O-] | ≥ 256 |
